The text below walks through data of ChEMBL document CHEMBL4184148 (Bioorg Med Chem Lett, 2017).

A word on the IC50: it is the concentration needed to halve the response being measured. The term EC50 denotes the concentration giving half of the maximal effect.

The target of experiment [1] is Phosphatidylinositol 3-kinase C2 domain-containing subunit gamma (Homo sapiens) (UniProt O75747). In words: Binding affinity to wild-type human partial length PIK3C2G (M1 to I1446 residues) expressed in HEK293 cells at 1 uM by Kinomescan method relative to control. In kind it is cell-based.
Experiment [2] addresses SRSF protein kinase 3 (Homo sapiens) (UniProt Q9UPE1). In words: Binding affinity to wild-type human partial length SRPK3 (P41 to P567 residues) expressed in Escherichia coli BL21 at 1 uM by Kinomescan method relative to control.
Experiment [3] addresses Mitogen-activated protein kinase 3 (Homo sapiens) (UniProt P27361). In words: Binding affinity to wild-type human full length ERK1 (M1 to P379 residues) expressed in Escherichia coli BL21 at 1 uM by Kinomescan method relative to control. The essentials:
(§1)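 Run as one kinome-wide competition binding panel with each compound at a single fixed concentration. Results were plotted as a kinome-wide selectivity map.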

The target in experiment [4] is Tyrosine-protein kinase receptor Tie-1 (Homo sapiens) (UniProt P35590). In words: Binding affinity to wild-type human partial length TIE1 (T819 to A1138 residues) expressed in Escherichia coli BL21 at 1 uM by Kinomescan method relative to control.
Chain of Tyrosine-protein kinase receptor Tie-1 (Homo sapiens) (P35590 whole entry, the tested form may be a part): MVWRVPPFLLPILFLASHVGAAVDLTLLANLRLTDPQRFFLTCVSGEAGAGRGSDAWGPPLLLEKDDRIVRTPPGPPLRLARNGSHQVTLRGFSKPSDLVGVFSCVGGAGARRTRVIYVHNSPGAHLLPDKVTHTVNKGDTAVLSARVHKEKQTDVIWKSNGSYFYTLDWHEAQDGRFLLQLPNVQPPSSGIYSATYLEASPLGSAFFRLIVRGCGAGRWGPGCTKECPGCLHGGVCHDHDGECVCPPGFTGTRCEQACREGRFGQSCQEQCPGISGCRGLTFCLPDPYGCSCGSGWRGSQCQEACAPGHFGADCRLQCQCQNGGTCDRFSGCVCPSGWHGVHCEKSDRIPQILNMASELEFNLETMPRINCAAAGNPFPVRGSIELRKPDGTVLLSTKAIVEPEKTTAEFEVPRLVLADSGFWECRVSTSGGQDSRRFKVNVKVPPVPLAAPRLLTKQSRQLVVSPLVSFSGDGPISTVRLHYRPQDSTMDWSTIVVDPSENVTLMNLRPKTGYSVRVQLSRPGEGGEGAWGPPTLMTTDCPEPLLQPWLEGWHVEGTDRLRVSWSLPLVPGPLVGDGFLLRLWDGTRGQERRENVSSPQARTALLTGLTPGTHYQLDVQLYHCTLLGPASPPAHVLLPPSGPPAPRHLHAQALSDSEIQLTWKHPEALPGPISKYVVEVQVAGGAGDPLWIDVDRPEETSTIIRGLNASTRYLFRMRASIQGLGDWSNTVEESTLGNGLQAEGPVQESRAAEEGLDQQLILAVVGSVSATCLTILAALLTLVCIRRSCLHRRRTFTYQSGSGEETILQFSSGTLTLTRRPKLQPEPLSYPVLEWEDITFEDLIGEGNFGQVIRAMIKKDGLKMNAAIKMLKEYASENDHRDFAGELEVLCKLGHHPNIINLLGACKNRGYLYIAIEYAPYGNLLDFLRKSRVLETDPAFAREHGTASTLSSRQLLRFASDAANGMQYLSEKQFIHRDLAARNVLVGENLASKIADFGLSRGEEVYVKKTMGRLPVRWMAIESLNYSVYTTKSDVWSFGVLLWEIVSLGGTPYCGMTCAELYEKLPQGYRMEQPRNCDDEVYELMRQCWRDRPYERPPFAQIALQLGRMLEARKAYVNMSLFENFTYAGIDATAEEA
For experiment [5], the target named is Homeodomain-interacting protein kinase 2 (Homo sapiens) (UniProt Q9H2X6). In words: Binding affinity to wild-type human partial length HIPK2 (M153 to S564 residues) expressed in HEK293 cells at 1 uM by Kinomescan method relative to control. In kind it is cell-based.
Chain of Homeodomain-interacting protein kinase 2 (Homo sapiens) (Q9H2X6 whole entry, looked up, the tested form may be a part): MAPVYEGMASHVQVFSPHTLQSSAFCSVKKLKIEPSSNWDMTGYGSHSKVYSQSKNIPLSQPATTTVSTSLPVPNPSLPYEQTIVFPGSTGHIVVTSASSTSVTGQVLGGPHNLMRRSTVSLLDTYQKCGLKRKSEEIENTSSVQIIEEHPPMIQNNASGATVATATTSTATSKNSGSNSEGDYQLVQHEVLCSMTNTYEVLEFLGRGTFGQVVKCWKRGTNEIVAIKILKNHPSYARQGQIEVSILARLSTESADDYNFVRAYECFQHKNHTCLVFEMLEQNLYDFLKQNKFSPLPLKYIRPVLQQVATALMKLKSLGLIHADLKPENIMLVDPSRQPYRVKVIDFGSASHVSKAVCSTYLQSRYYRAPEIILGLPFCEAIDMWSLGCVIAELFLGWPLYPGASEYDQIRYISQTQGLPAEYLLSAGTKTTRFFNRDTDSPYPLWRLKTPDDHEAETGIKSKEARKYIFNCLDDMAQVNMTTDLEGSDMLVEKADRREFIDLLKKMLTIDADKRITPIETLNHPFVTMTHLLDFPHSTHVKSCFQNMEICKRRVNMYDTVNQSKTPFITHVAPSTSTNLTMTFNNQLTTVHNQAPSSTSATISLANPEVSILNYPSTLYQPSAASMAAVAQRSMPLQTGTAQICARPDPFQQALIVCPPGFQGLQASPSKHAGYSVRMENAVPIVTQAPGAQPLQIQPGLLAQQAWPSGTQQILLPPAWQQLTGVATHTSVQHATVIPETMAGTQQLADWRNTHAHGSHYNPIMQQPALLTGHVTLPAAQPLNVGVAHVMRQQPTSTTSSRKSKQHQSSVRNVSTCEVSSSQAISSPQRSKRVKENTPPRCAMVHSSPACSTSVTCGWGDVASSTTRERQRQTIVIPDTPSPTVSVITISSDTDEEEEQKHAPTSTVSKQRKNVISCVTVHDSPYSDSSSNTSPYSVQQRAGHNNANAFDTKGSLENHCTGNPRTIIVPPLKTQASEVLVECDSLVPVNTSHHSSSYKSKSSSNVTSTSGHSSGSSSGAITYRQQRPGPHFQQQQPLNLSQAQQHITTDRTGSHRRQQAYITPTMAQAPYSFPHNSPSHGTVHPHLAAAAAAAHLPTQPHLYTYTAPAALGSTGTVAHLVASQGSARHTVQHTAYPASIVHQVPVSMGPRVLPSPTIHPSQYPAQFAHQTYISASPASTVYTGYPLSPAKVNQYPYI
The target in experiment [6] is Leucine-rich repeat serine/threonine-protein kinase 2 (Homo sapiens, UniProt Q5S007). In words: Inhibition of recombinant GST-tagged human LRRK2 (970 to 2527 residues) catalytic domain expressed in baculovirus expression system by ADAPTA assay.
The target of experiment [7] is Beta-adrenergic receptor kinase 1 (Homo sapiens) (UniProt P25098). In words: Binding affinity to wild-type human full length GRK2 (M1 to L689 residues) expressed in HEK293 cells at 1 uM by Kinomescan method relative to control. In kind it is cell-based. The essentials:
as §1

The target in experiment [8] is Serine/threonine-protein kinase ULK2 (Homo sapiens) (UniProt Q8IYT8). In words: Binding affinity to wild-type human partial length ULK2 (M1 to S301 residues) expressed in HEK293 cells at 1 uM by Kinomescan method relative to control. In kind it is cell-based.
For experiment [9], the target named is T1, Aurora kinase B (Homo sapiens, UniProt Q96GD4). In words: Inhibition of recombinant full length His-tagged human Aurora B expressed in baculovirus expression system by Z'LYTE assay. The essentials:
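Z'LYTE biochemical kinase assay run at the Km ATP concentration for each kinase. IC50 was determined and reported ± standard error.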

Experiment [10] addresses Death-associated protein kinase 3 (Homo sapiens) (UniProt O43293). In words: Binding affinity to wild-type human partial length DAPK3 (M1 to A277 residues) expressed in Escherichia coli BL21 at 1 uM by Kinomescan method relative to control.
The target of a further experiment is T2, Aurora kinase A (Homo sapiens, UniProt O14965).
T2 sequence (O14965 whole entry): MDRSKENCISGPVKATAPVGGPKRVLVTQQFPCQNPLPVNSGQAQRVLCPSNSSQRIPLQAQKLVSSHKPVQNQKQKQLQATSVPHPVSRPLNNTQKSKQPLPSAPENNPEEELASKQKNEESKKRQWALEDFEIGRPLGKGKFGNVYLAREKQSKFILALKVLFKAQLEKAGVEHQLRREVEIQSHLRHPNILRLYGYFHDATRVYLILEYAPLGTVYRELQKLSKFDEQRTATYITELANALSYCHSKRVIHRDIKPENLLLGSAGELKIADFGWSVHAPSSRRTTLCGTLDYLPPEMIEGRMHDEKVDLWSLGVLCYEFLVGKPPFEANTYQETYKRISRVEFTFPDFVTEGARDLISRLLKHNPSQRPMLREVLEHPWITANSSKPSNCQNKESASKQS
In words: Inhibition of recombinant full length His-tagged human Aurora A expressed in baculovirus expression system by Z'LYTE assay. The essentials:
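Z'LYTE biochemical kinase assay with ATP at the Km for each kinase. IC50 determined from the assay and reported ± standard error.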

For experiment [11], the target named is Mitogen-activated protein kinase kinase kinase 20 (Homo sapiens) (UniProt Q9NYL2). In words: Binding affinity to wild-type human partial length ZAK (M1 to L331 residues) expressed in Escherichia coli BL21 at 1 uM by Kinomescan method relative to control.
Experiment [12] addresses Serine/threonine-protein kinase pim-2 (Homo sapiens) (UniProt Q9P1W9). In words: Binding affinity to wild-type human partial length PIM2 (M1 to E291 residues) expressed in Escherichia coli BL21 at 1 uM by Kinomescan method relative to control.
In experiment [13] the target is Serine/threonine-protein kinase 3 (Homo sapiens) (UniProt Q13188). In words: Binding affinity to wild-type human partial length MST2 (D17 to E318 residues) expressed in Escherichia coli BL21 at 1 uM by Kinomescan method relative to control.
Experiment [14] concerns the target Inhibitor of nuclear factor kappa-B kinase subunit beta (Homo sapiens) (UniProt O14920). In words: Binding affinity to wild-type human full length IKK-beta (M1 to S756 residues) expressed in HEK293 cells at 1 uM by Kinomescan method relative to control. In kind it is cell-based. The procedure, abridged:
as §1

Experiment [15] addresses Insulin receptor-related protein (Homo sapiens) (UniProt P14616). In words: Binding affinity to wild-type human partial length INSRR (R950 to E1278 residues) expressed in Escherichia coli BL21 at 1 uM by Kinomescan method relative to control.
For experiment [16], the target named is Inhibitor of nuclear factor kappa-B kinase subunit alpha (Homo sapiens) (UniProt O15111). In words: Binding affinity to wild-type human full length IKK-alpha (M1 to E745 residues) expressed in HEK293 cells at 1 uM by Kinomescan method relative to control. In kind it is cell-based. The procedure, abridged: as §1
For experiment [17], the target named is Dual specificity protein kinase CLK2 (Homo sapiens) (UniProt P49760). In words: Binding affinity to wild-type human partial length CLK2 (D144 to R498 residues) expressed in Escherichia coli BL21 at 1 uM by Kinomescan method relative to control.
The target in experiment [18] is Serine/threonine-protein kinase 4 (Homo sapiens) (UniProt Q13043). In words: Binding affinity to wild-type human full length MST1 (M1 to F487 residues) expressed in Escherichia coli BL21 at 1 uM by Kinomescan method relative to control. The essentials:
as §1

Experiment [19] addresses T1, Aurora kinase B. In words: Inhibition of Aurora B in human HCT116 cells assessed as reduction in histone H3 phosphorylation at S10 residues after 4 hrs by Western blot analysis. In kind it is cell-based. The essentials: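 Cells were exposed to compound in dose-response for 4 h, then lysed for western blotting of histone H3 pS10. The cellular EC50 was derived from the dose-response curves. Three replicate experiments were run.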
On the technique in general: A western blot detects proteins with antibodies after separation by electrophoresis.

In experiment [20] the target is Eukaryotic translation initiation factor 2-alpha kinase 1 (Homo sapiens) (UniProt Q9BQI3). In words: Binding affinity to wild-type human partial length EIF2AK1 (Q147 to E603 residues) expressed in HEK293 cells at 1 uM by Kinomescan method relative to control. In kind it is cell-based.
Chain of Eukaryotic translation initiation factor 2-alpha kinase 1 (Homo sapiens) (Q9BQI3 whole entry, the tested form may be a part, canonical isoform): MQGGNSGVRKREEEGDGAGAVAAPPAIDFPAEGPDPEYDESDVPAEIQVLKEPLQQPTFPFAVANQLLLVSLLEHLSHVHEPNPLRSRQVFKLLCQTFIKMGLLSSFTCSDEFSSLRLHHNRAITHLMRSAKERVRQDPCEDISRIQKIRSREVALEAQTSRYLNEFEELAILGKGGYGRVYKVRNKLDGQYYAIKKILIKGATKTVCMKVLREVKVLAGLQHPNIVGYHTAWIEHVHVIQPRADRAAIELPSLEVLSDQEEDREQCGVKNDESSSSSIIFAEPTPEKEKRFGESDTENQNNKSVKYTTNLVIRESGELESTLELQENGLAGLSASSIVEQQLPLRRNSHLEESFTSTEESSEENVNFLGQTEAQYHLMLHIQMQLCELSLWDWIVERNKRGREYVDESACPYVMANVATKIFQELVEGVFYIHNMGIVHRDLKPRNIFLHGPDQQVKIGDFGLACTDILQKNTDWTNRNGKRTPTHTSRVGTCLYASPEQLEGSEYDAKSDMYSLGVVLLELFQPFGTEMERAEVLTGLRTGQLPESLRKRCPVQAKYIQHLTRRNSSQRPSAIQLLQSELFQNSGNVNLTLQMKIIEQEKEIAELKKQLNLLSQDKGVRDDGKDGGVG
Experiment [21] has as its target Phosphorylase b kinase gamma catalytic chain, liver/testis isoform (Homo sapiens) (UniProt P15735). In words: Binding affinity to wild-type human partial length PHKG2 (M1 to W300 residues) expressed in Escherichia coli BL21 at 1 uM by Kinomescan method relative to control.

Molecules are shown by their SMILES.

T1 sequence (Q96GD4 whole entry): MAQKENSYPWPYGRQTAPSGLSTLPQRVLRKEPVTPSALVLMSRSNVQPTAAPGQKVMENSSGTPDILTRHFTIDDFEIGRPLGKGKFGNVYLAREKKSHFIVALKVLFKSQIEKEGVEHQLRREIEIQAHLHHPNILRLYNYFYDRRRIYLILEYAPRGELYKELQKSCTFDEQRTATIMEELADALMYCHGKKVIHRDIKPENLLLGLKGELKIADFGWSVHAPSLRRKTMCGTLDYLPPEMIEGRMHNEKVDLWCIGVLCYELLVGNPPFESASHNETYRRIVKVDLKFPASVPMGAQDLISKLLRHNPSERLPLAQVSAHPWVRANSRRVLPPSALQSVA
Chain of Serine/threonine-protein kinase pim-2 (Homo sapiens) (Q9P1W9 whole entry, looked up, the tested form may be a part): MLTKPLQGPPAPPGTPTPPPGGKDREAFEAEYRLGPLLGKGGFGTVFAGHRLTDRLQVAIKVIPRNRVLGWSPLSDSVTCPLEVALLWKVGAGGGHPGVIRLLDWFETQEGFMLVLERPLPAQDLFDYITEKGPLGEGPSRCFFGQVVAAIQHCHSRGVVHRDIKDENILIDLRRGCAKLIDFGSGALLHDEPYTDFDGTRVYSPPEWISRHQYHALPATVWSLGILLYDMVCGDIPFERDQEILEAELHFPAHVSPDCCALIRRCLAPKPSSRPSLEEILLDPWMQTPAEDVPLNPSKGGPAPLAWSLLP
Chain of Mitogen-activated protein kinase 3 (Homo sapiens) (P27361 whole entry, the tested form may be a part): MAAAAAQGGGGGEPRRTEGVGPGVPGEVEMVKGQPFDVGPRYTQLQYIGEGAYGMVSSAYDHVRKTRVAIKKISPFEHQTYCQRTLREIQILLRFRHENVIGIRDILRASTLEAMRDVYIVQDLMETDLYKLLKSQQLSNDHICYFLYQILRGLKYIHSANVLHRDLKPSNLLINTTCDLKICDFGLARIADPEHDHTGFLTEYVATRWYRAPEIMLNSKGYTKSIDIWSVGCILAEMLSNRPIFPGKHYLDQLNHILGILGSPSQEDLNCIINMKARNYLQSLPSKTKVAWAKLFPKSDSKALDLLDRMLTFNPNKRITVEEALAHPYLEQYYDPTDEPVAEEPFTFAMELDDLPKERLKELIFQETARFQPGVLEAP
Chain of Phosphorylase b kinase gamma catalytic chain, liver/testis isoform (Homo sapiens) (P15735 whole entry, the tested form may be a part, canonical isoform): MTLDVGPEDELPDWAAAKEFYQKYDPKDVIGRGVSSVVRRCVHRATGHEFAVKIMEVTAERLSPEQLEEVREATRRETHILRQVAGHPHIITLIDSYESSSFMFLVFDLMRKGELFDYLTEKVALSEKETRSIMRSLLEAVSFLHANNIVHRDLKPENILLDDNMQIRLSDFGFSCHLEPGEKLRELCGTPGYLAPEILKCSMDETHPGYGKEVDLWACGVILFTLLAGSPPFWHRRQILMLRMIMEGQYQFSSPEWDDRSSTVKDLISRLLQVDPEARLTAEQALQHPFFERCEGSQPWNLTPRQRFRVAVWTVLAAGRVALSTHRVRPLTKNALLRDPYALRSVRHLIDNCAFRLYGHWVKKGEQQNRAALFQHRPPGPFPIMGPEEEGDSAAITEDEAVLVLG
Chain of Death-associated protein kinase 3 (Homo sapiens) (O43293 whole entry, looked up, the tested form may be a part): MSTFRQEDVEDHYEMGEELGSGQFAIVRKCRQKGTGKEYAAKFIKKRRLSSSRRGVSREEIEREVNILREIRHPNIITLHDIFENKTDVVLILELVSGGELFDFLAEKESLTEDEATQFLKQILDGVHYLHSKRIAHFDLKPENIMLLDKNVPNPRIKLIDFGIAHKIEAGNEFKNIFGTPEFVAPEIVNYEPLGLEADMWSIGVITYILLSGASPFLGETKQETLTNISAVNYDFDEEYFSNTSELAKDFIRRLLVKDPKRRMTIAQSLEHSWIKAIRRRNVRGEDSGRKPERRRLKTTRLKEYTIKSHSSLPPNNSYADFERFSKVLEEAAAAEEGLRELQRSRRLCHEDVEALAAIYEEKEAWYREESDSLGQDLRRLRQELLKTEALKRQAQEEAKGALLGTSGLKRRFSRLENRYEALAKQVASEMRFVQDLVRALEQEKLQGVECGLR

Take `CCC(=O)Nc1ccc(C(=O)Nc2ccc(Nc3ncc4c(n3)N(C)c3ccc(C)cc3C(=O)N4C)cc2)cc1`: the Activity in experiment [1] worked out at 81%; in [2], 100%; in experiment [3], 95%; in experiment [4], 88%; in experiment [5], 100%; in experiment [7], 90%. In addition, the Activity in [8] is 82%; in [10] it was 82%; in experiment [11], 85%; in experiment [12] it was 100%; in experiment [13] it was 70%; in experiment [14], 95%. For the same compound, the Activity in experiment [15] amounted to 100%; in experiment [16], 99%; in experiment [17], 88%; in [18], 83%; in experiment [20], 93%; in experiment [21] it was 88%. Further, the IC50 in experiment [6] was 714 nM; on Aurora kinase B [9], 41 nM; on Aurora kinase A, 52 nM. In addition, the EC50 at Aurora kinase B [19] was determined as 11 nM.

Regarding `C=CC(=O)Nc1ccc(C(=O)Nc2ccc(Nc3ncc4c(n3)N(C)c3ccc(C)cc3C(=O)N4C)cc2)cc1`, the Activity came to 71% in experiment [1]; 100% in experiment [2]; 100% in experiment [3]; 96% in experiment [4]; 94% in experiment [5]; 100% in experiment [7]. For the same compound, the Activity was 94% in experiment [8]; 100% in experiment [10]; 100% in [11]; 100% in experiment [12]; 100% in experiment [13]; 97% in experiment [14]. The Activity turned out to be 100% in [15]; 100% in [16]; 99% in [17]; 45% in [18]; 100% in experiment [20]; 100% in experiment [21]. In addition, the figures for the concentration for half-maximal inhibition (IC50) (in experiment [6]; on Aurora kinase B [9]; on Aurora kinase A) were 754 nM, 29 nM and 44 nM, respectively. Moreover, the concentration for a half-maximal effect (EC50) at Aurora kinase B [19] was 7.1 nM.
